Reference: ChEMBL document CHEMBL3808288, “Identification and in Vivo Evaluation of Liver X Receptor β-Selective Agonists for the Potential Treatment of Alzheimer's Disease” (J Med Chem, 2016)
Converted amounts (≈) assume the structure as drawn. The source made the active and inactive calls. No cut-off for these calls is given here.

Tests used:
[1] = Clearance in rhesus monkey; format: ADME, organism-based, Macaca mulatta; conditions: in vivo
Rattus norvegicus [2] = assay: Toxicity in Wistar Han rat assessed as change in plasma triglyceride level at 100 mg/kg, sc dosed for 4 days […]; format: organism-based; conditions: in vivo, 96 h
Rhesus monkey [3] = assay: Upregulation of CETP in rhesus monkey at 20 mg/kg, po qd for 2 weeks relative to control; format: ADME, organism-based; conditions: Macaca mulatta, 336 h, read-out: FC
Rhesus monkey [4] = assay: Increase in amyloid beta40 in CSF of rhesus monkey at 20 mg/kg, po administered for 2 weeks; format: functional, Macaca mulatta
[5] = Oral bioavailability in rat; format: ADME, organism-based; conditions: in vivo
[6] = Half life of compound in rhesus monkey; format: ADME, organism-based, Macaca mulatta; conditions: in vivo
Mus musculus [7] = assay: Activation of LXR in Tg2576 transgenic mouse assessed decrease in DEA-soluble amyloid-beta level in brain at 50 mg/kg, sc dosed for 3 weeks; format: functional; conditions: 504 h
Method in brief: (§1)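 12-month-old Tg2576 mice were dosed subcutaneously for three weeks. Brain was assayed for ABCA1 protein, soluble apoE and DEA-soluble Aβ, and plasma and liver were assayed for triglycerides. Groups were compared with vehicle by ANOVA.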

[8] = target: T1, Oxysterols receptor LXR-beta (Homo sapiens) (UniProt P55055); assay: Agonist activity at GST-tagged LXRbeta-LBD (unknown origin) by LanthaScreen TR-FRET liver X receptor coactivator assay relative to T1317
T1 sequence (whole entry): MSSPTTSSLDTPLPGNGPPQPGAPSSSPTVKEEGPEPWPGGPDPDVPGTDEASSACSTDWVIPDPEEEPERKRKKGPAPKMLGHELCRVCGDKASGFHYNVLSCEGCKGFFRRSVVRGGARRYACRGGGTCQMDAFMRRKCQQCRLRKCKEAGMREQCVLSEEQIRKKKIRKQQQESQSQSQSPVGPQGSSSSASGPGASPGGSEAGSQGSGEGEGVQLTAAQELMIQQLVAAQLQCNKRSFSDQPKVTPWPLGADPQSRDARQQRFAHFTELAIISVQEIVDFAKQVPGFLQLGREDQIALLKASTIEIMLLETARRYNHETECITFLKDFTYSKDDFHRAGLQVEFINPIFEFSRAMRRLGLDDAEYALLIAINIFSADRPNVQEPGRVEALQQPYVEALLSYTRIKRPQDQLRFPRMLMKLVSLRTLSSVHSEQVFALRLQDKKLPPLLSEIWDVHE
Method in brief: (§2)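 Cofactor recruitment assay using the ligand binding domains of LXRβ or LXRα. The read-out was EC50 and Emax, with Emax relative to a full agonist control.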

[9] = Clearance in rat; format: ADME, organism-based; conditions: in vivo
[10] = target: T2, Oxysterols receptor LXR-alpha (Homo sapiens) (UniProt Q13133); assay: Agonist activity at GST-tagged LXRalpha-LBD (unknown origin) by LanthaScreen TR-FRET liver X receptor coactivator assay T1317; method in brief: as §2
T2 sequence (whole entry): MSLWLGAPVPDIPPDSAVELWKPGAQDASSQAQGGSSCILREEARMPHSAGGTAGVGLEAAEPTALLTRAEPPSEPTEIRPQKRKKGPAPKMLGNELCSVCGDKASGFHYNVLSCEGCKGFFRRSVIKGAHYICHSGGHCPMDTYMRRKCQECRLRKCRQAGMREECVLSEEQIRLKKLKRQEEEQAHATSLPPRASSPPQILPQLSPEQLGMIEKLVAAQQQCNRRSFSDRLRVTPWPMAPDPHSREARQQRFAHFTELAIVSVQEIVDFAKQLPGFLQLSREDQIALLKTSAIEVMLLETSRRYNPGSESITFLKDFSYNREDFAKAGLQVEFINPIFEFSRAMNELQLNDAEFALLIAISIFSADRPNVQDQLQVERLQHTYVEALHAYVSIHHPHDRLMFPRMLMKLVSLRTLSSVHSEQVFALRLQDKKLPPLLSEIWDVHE

[11] = Volume of distribution at steady state in rat; format: ADME, organism-based; conditions: in vivo, read-out: Vdss
Rhesus monkey [12] = assay: Increase in hepatic fat content in rhesus monkey at 10 and 20 mg/kg, po qd for 2 weeks by magnetic resonance spectroscopic imaging method relative to vehicle control; format: ADME, organism-based, Macaca mulatta; conditions: in vivo, 336 h
P-gp [13] = assay: Efflux ratio in MDCK cells expressing rat P-gp assessed as ratio of permeability across basolateral to apical side over apical to basolateral side; format: ADME, cell-based, Canis lupus familiaris; conditions: dog, MDCK-MDR1
Mus musculus [14] = assay: Activation of LXR in Tg2576 transgenic mouse assessed increase in brain ABCA1 level at 50 mg/kg, sc dosed for 3 weeks by western blotting method; format: functional, organism-based; method in brief: as §1
Rhesus monkey [15] = assay: Increase in lipid level in liver of rhesus monkey at 10 to 20 mg/kg, po qd for 2 weeks; format: ADME, organism-based, Macaca mulatta; conditions: in vivo, 336 h
Rattus norvegicus [16] = assay: Toxicity in Wistar Han rat assessed as change in liver triglyceride level at 100 mg/kg, sc dosed for 4 days […]; format: organism-based; conditions: in vivo, 96 h
Rhesus monkey [17] = assay: Increase in lipid level in serum of rhesus monkey at 10 to 20 mg/kg, po qd for 2 weeks; format: ADME, organism-based, Macaca mulatta; conditions: in vivo, 336 h
Mus musculus [18] = assay: Toxicity in Tg2576 transgenic mouse assessed as change in plasma triglyceride level at 50 mg/kg, sc dosed for 3 weeks; format: organism-based; conditions: in vivo, 504 h; method in brief: as §1
[19] = target: T2, Oxysterols receptor LXR-alpha (Homo sapiens); assay: (§3) Partial agonist activity at GST-tagged LXRalpha-LBD (unknown origin) by LanthaScreen TR-FRET liver X receptor coactivator assay; method in brief: as §2
[20] = target: T3, Oxysterols receptor LXR-alpha (Homo sapiens, UniProt Q13133); assay: as §3; method in brief: as §2
T3 sequence (Q13133 whole entry): T2 sequence (whole entry)

[21] = Half life of compound in rat; format: ADME, organism-based; conditions: in vivo
[22] = Apparent permeability of compound in MDCK cells; format: ADME, cell-based, Canis lupus familiaris; conditions: dog
[23] = Protein binding in rat plasma; format: ADME, cell-free; conditions: read-out: PPB (converted)
[24] = Ratio of drug uptake in brain to plasma in rat; format: ADME, cell-free; conditions: brain and plasma, read-out: BPR
[25] = target: T4, Oxysterols receptor LXR-beta (Homo sapiens, UniProt P55055); assay: Agonist activity at GST-tagged LXRbeta-LBD (unknown origin) by LanthaScreen TR-FRET liver X receptor coactivator assay; method in brief: as §2
T4 sequence (P55055 whole entry): T1 sequence (whole entry)

P-gp [26] = assay: Efflux ratio in MDCK cells expressing human P-gp assessed as ratio of permeability across basolateral to apical side over apical to basolateral side; format: ADME, cell-based, Canis lupus familiaris; conditions: dog, MDCK-MDR1
Rhesus monkey [27] = assay: Increase in apoE level in CSF of rhesus monkey at 10 and 20 mg/kg, po administered for 2 weeks by apoE ELISA relative to control; format: functional, Macaca mulatta
Method in brief: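 Rhesus monkeys were dosed orally once daily for 2 weeks after randomisation on baseline lipids, liver enzymes and liver fat. CSF was taken by lumbar puncture at baseline and at trough after the last dose, and apoE was measured against baseline.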

Mus musculus [28] = assay: Reversal of hyperlocomotary behavior in Tg2576 transgenic mouse at 50 mg/kg, sc administered as single dose 4 hrs before test by open field test; format: functional, organism-based
Method in brief: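 A single subcutaneous dose was given 4 h before the open-field locomotor test.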

Rhesus monkey [29] = assay: Decrease in ratio of HDL to LDL level in rhesus monkey plasma at 10 to 20 mg/kg, po qd for 2 weeks; format: ADME, organism-based, Macaca mulatta; conditions: in vivo, 336 h
Method in brief: (§4)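 Rhesus monkeys were dosed orally once daily for 2 weeks. LDL and HDL cholesterol were measured in serum at trough after the last dose and compared with baseline serum samples taken before dosing.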

Rhesus monkey [30] = assay: Increase in amyloid beta42 in CSF of rhesus monkey at 20 mg/kg, po administered for 2 weeks; format: functional, Macaca mulatta
Rattus norvegicus [31] = assay: Increase in apoE level in CSF of Wistar Han rat at 100 mg/kg, sc dosed for 4 days by western blotting method; format: functional, organism-based
Method in brief: (§5)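 Rats were dosed subcutaneously for 4 days, and apoE and Aβ were then measured in CSF.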

[32] = Protein binding in rhesus monkey plasma; format: ADME, cell-free, Macaca mulatta; conditions: read-out: PPB (converted)
Mus musculus [33] = assay: Toxicity in wild-type mouse assessed as effect on locomotary behavior at 50 mg/kg, sc dosed for 16 days mins by open field test; format: organism-based; conditions: in vivo, 384 h
Method in brief: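 Wild-type mice were part of a three-week subcutaneous dosing study that also included Tg2576 transgenic mice. Locomotor activity was scored in an open-field arena after 16 days of dosing.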

[34] = Cmax in rhesus monkey at 10 mg/kg, po administered for 2 weeks; format: ADME, organism-based, Macaca mulatta; parameters: dose 10 mg/kg, route oral; conditions: in vivo
Method in brief: (§6)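 Cmax was estimated across a 2-week once-daily oral dosing study in rhesus monkeys.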

[35] = Cmax in rhesus monkey at 20 mg/kg, po administered for 2 weeks; format: ADME, organism-based, Macaca mulatta; parameters: dose 20 mg/kg, route oral; conditions: in vivo; method in brief: as §6
[36] = Volume of distribution at steady state in rhesus monkey; format: ADME, organism-based, Macaca mulatta; conditions: in vivo, read-out: Vdss
Mus musculus [37] = assay: Activation of LXR in Tg2576 transgenic mouse assessed increase in soluble apoE level in brain at 50 mg/kg, sc dosed for 3 weeks; format: functional, organism-based; method in brief: as §1
[38] = Oral bioavailability in rhesus monkey; format: ADME, organism-based, Macaca mulatta; conditions: in vivo
Rattus norvegicus [39] = assay: Increase in amyloid beta level in CSF of Wistar Han rat at 100 mg/kg, sc dosed for 4 days by western blotting method; format: functional, organism-based; method in brief: as §5
[40] = target: T2, Oxysterols receptor LXR-alpha (Homo sapiens); assay: (§7) Partial agonist activity at LXRalpha (unknown origin) expressed in human HepG2 cells co-expressing ABCA1 promoter measured after 48 hrs by cell-based transactivation assay
Method in brief: (§8)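 Cell-based transactivation assay using endogenous LXRβ or LXRα. The read-out was EC50 and Emax, with Emax expressed relative to a full agonist control set at 100%.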

[41] = target: T3, Oxysterols receptor LXR-alpha; assay: as §7; method in brief: as §8
[42] = Solubility of the compound at pH 2; format: physicochemical; conditions: buffer
Rhesus monkey [43] = assay: Increase in LDL cholesterol level in rhesus monkey at 10 to 20 mg/kg, po qd for 2 weeks; format: ADME, organism-based, Macaca mulatta; conditions: in vivo, 336 h; method in brief: as §4
Mus musculus [44] = assay: Toxicity in Tg2576 transgenic mouse assessed as change in liver triglyceride level at 50 mg/kg, sc dosed for 3 weeks; format: organism-based; conditions: in vivo, 504 h; method in brief: as §1
Mus musculus [45] = assay: Reversal of hyperlocomotary behavior in Tg2576 transgenic mouse at 50 mg/kg, sc dosed for 16 days by open field test; format: functional, organism-based
Method in brief: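 Mice from the three-week subcutaneous study were tested in the open field for locomotor activity after 16 days of dosing. Wild-type mice were included for comparison.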

clearance [1]: 18 mL/min/kg | bioavailability [5]: 71% | half-life [6]: 2 h | Emax [8]: 103% | clearance [9]: 87 mL/min/kg | Emax [10]: 49% | Vd [11]: 8.8 L/kg | efflux ratio (P-gp [13]): 0.8 | Emax [19]: 49% | EC50 [20]: 1900 nM | half-life [21]: 2.9 h | Papp [22]: 24 ×10⁻⁶ cm/s | fraction unbound [23]: 0.018 | Kp [24]: 0.62 | EC50 [25]: 30 nM | efflux ratio (P-gp [26]): 0.6 | fraction unbound [32]: 0.007 | Cmax [34]: 1 µM | Cmax [35]: 18 µM | Vd [36]: 2.7 L/kg | bioavailability [38]: 77% | Emax [40]: 31% | EC50 [41]: 830 nM | solubility [42]: 205 µM (≈ 106 µg/mL)
SMILES: CC(C)[C@@](O)(C(=O)N1CCC(C2CCN(c3ccc(C(=O)N(C)C)c(Cl)c3)CC2)CC1)C(F)(F)F
Activity (Rattus norvegicus [2]): Non-toxic | fold induction at 20 mg/kg (Rhesus monkey [3]): 2.8 | Activity (Rhesus monkey [4]): 25% | inhibition in vivo at 50 mg/kg (Mus musculus [7]): 28% | Activity (Rhesus monkey [12]): Non-toxic | Activity (Mus musculus [14]): Active | Activity (Rhesus monkey [15]): Non-toxic | Activity (Rattus norvegicus [16]): Non-toxic | Activity (Rhesus monkey [17]): Non-toxic | Activity (Mus musculus [18]): Non-toxic | fold change (FC) (Rhesus monkey [27]): 3 | Activity (Mus musculus [28]): inactive | Activity (Rhesus monkey [29]): Toxic | Activity (Rhesus monkey [30]): 25% | Activity (Rattus norvegicus [31]): Active | Activity (Mus musculus [33]): Non-toxic | Activity (Mus musculus [37]): Active | Activity (Rattus norvegicus [39]): Active | Activity (Rhesus monkey [43]): Toxic | Activity (Mus musculus [44]): Non-toxic | Activity (Mus musculus [45]): Active
